SMILES strings stand for the structures.

The text below walks through data of paper PMC7408256 (ACS Omega, 2020).

Data set [1] has as its target VEGFR2. The following applies: cited from earlier work.
In data set [2] the test system is T-47D. The experiment in a line: NCI one-dose screen: T-47D. Format: cell-based. The settings on record: Homo sapiens, T47D, read-out: Growth inhibition percentage (GI %). An outline of the steps:
(§1)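 Human tumour lines grown in RPMI 1640 with 5% FBS and 2 mM L-glutamine, seeded at 5000–40,000 cells/well, 24 h at 37 °C, 5% CO2. Time-zero plates TCA-fixed. Test compound (DMSO stock at 400× final) added to a final 10 µM, 48 h at 37 °C. Cells fixed with cold TCA (50% adherent, 80% suspension) and stained with sulforhodamine B; absorbance read at 515 nm. GI% = 100 − % growth relative to untreated control.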

The subject of data set [3] is A549/ATCC. Put plainly: NCI one-dose screen: A549/ATCC. It is filed as cell-based. The following applies: Homo sapiens, A549, read-out: Growth inhibition percentage (GI %). The method in brief:
(§2)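 Cells grown in RPMI 1640 with 5% FBS and 2 mM L-glutamine, seeded at 5000–40,000 cells/well, preincubated 24 h at 37 °C and 5% CO2. Time-zero plates were TCA-fixed. Test compound (DMSO stock diluted in gentamicin medium) was added at a final 10^-5 M for 48 h. Cells were TCA-fixed (80% for suspension lines), SRB-stained and read at 515 nm. GI% = 100 − % growth versus untreated control.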

Data set [4] relates to newly formed blood capillaries of HET-CAM. Put plainly: HET-CAM angiogenesis study. Format: in vivo, hen. The method in brief: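 Fertilized hen eggs were incubated 9 days at 37 °C with rotation, in groups of three. Test compound at 40 μM in 40 μL of 40% DMSO in saline was dropped onto a 5 mm filter-paper disc on the CAM. Control got 40 μL vehicle. On day 11 each egg was angiographed. Newly formed small vessels within a 100 mm2 circle were counted by image analysis. One-way ANOVA with Dunnett's test.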

In data set [5] the test system is K-562. Put plainly: NCI one-dose screen: K-562. Format: cell-based. The following applies: Homo sapiens, K562, read-out: Growth inhibition percentage (GI %). The method in brief:
as §2

For data set [6], the system named is MOLT-4. The experiment in a line: NCI one-dose screen: MOLT-4. The settings on record: Homo sapiens, MOLT-4, read-out: Growth inhibition percentage (GI %). Format: cell-based. The method in brief:
as §2

The test system of data set [7] is TK-10. The experiment in a line: NCI one-dose screen: TK-10. Format: cell-based. The following applies: Homo sapiens, TK-10, read-out: Growth inhibition percentage (GI %). An outline of the steps:
as §1

Data set [8] concerns PC-3. Put plainly: NCI one-dose screen: PC-3. Format: cell-based. The settings on record: Homo sapiens, PC-3, read-out: Growth inhibition percentage (GI %). The method in brief:
as §2

The subject of data set [9] is chick embryos / HET-CAM. The experiment in a line: HET-CAM mortality and toxicity. It is filed as in vivo, hen. The settings on record: 40 μM, 40 μL in 40% DMSO in sterile saline, applied 9th day, examined 11th day. The method in brief:
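Hen eggs were incubated at 37 °C with 2-hourly rotation and candled on day 5; dead eggs were excluded. A window was opened and taped. On day 9, 40 μL of test compound (40 or 100 μM, in 40% or 100% DMSO in saline) went onto a 5 mm filter disc at a low-vessel-density CAM area, 3 eggs/concentration. Embryo toxicity and mortality were assessed by candling on day 11.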

The target in data set [10] is c-Met kinase. The settings on record: read-out: IC50 c-Met; cited from earlier work.
Data set [11] relates to NCI-H460. The experiment in a line: NCI one-dose screen: NCI-H460. The settings on record: Homo sapiens, NCI-H460, read-out: Growth inhibition percentage (GI %). It is filed as cell-based. The method in brief:
as §2

Data set [12] has as its system MDA-MB-231. Put plainly: NCI one-dose screen: MDA-MB-231. It is filed as cell-based. The settings on record: Homo sapiens, MDA-MB-231, read-out: Growth inhibition percentage (GI %). The method in brief:
as §2

The subject of data set [13] is SF-539. The experiment in a line: NCI one-dose screen: SF-539. The settings on record: Homo sapiens, SF-539, read-out: Growth inhibition percentage (GI %). Format: cell-based. The method in brief:
as §2

In data set [14] the test system is SR. Put plainly: NCI one-dose screen: SR. Format: cell-based. The settings on record: Homo sapiens, read-out: Growth inhibition percentage (GI %). An outline of the steps:
as §1

For data set [15], the system named is HCC-2998. Put plainly: NCI one-dose screen: HCC-2998. Format: cell-based. The following applies: Homo sapiens, HCC 2998, read-out: Growth inhibition percentage (GI %). An outline of the steps:
as §2

Data set [16] has as its system SNB-19. Put plainly: NCI one-dose screen: SNB-19. It is filed as cell-based. The settings on record: Homo sapiens, SNB-19, read-out: Growth inhibition percentage (GI %). An outline of the steps: as §2
In data set [17] the test system is SK-MEL-2. Put plainly: NCI one-dose screen: SK-MEL-2. It is filed as cell-based. The settings on record: Homo sapiens, SK-MEL-2, read-out: Growth inhibition percentage (GI %). The method in brief: as §2
The test system of data set [18] is RXF 393. The experiment in a line: NCI one-dose screen: RXF 393. Format: cell-based. The settings on record: Homo sapiens, RXF 393, read-out: Growth inhibition percentage (GI %). The method in brief: as §2
For data set [19], the system named is MCF7. The experiment in a line: NCI one-dose screen: MCF7. It is filed as cell-based. The following applies: Homo sapiens, MCF7, read-out: Growth inhibition percentage (GI %). The method in brief: as §2
The test system of data set [20] is HCT-116. Put plainly: NCI one-dose screen: HCT-116. It is filed as cell-based. The following applies: Homo sapiens, HCT-116, read-out: Growth inhibition percentage (GI %), HCT-116, colon cancer; single dose 10 μM. An outline of the steps:
as §2

Data set [21] deals with 786-0. The experiment in a line: NCI one-dose screen: 786-0. The following applies: Homo sapiens, 786-0, read-out: Growth inhibition percentage (GI %). Format: cell-based. An outline of the steps:
as §2

In data set [22] the test system is OVCAR-3. Put plainly: NCI one-dose screen: OVCAR-3. The following applies: Homo sapiens, OVCAR-3, read-out: Growth inhibition percentage (GI %). It is filed as cell-based. An outline of the steps: as §2
In data set [23] the test system is EKVX. The experiment in a line: NCI one-dose screen: EKVX. Format: cell-based. The settings on record: Homo sapiens, read-out: Growth inhibition percentage (GI %). The method in brief:
as §2

The test system of data set [24] is NCI 58 human cell lines. Put plainly: NCI one-dose screen: whole panel summary. Format: cell-based. An outline of the steps: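 NCI 58-line single-dose screen in nine subpanels. Cells were exposed for 48 h at 37 °C to a final 10 µM test compound. Growth was measured by sulforhodamine B staining against time-zero and untreated-control plates. For each compound, percent growth relative to untreated cells was averaged across the panel as mean % growth. GI% per line = 100 − % growth.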

Data set [25] concerns the target multiple tyrosine kinase. The following applies: target not named at the place (multiple tyrosine kinase; context VEGFR2) ref 14; cited from earlier work.
Where [26] appears, read: 40 μM, versus 40% DMSO negative control.

The Ki is a measure of affinity in units of concentration, obtained from inhibition or displacement. For `Cc1[nH]c(/C=C2\C(=O)Nc3ccccc32)c(C)c1CCC(=O)O` [Orantinib], the Ki in data set [1] (read-out: Ki VEGFR2) was 9 nM.
As a reminder, the inhibition is the relative decrease from the control value, in per cent. As to `COc1ccc(C2=Nn3c(NN=C4C(=O)Nc5ccc(OC)cc54)nnc3SC2)cc1` [6n, 5-Methoxy-3-(2-(6-(4-methoxyphenyl)-7H-[1,2,4]triazolo[3,4-b][1,3,4]thiadiazin-3-yl)hydrazineylidene)indolin-2-one], the inhibition at 10 µM in data set [2] is 15%; in data set [3] it was 29%; in data set [5] it was 19%; in [6], 12%; in data set [7], 17%; in data set [8], 10%. In data set [4] (setting [26]), the “change in the number of blood vessels (in words)” value is reported as “significant decrease”. Further, the “reduction in the number of newly formed blood capillaries (angiogenesis)” value in data set [4] (40 μM, versus 40% DMSO negative control, 11th day) is on record as 27%.
For the compound `Cc1ccc(C2=Nn3c(NN=C4C(=O)Nc5ccccc54)nnc3SC2)cc1` [6c, 3-(2-(6-(p-Tolyl)-7H-[1,2,4]triazolo[3,4-b][1,3,4]thiadiazin-3-yl)hydrazineylidene)-indolin-2-one], the “toxicity / mortality against HET-CAM and the chick embryos” value (from here on “toxicity / mortality”) in data set [9] is reported as “toxic”.
For orientation: IC50 means the concentration at which inhibition is half-maximal. `Cc1[nH]c(/C=C2\C(=O)Nc3ccc(F)cc32)c(C)c1C(=O)NC[C@H](O)CN1CCOCC1` [SU14813]: the IC50 in data set [1] (read-out: IC50 VEGFR2) was 40 nM.
On to `Cc1[nH]c(/C=C2\C(=O)Nc3ccc(S(=O)(=O)N(C)c4cccc(Cl)c4)cc32)c(C)c1C(=O)N1CCN(C)CC1` [SU11274], for which, in [10], the IC50 is 12 nM.
For the compound `COc1ccc(C2=Nn3c(NN=C4C(=O)N(Cc5ccccc5)c5ccccc54)nnc3SC2)cc1` [6x, 1-Benzyl-3-(2-(6-(4-methoxyphenyl)-7H-[1,2,4]triazolo[3,4-b][1,3,4]thiadiazin-3-yl)hydrazineylidene)indolin-2-one], in [4] (setting [26]), the “change in the number of blood vessels (in words)” value is recorded as “significant decrease”.
In the case of `O=C1Nc2ccccc2C1=NNc1nnc2n1N=C(c1ccccc1)CS2` [6a, 3-(2-(6-Phenyl-7H-[1,2,4]triazolo[3,4-b][1,3,4]thiadiazin-3-yl)hydrazineylidene)indolin-2-one], the inhibition at 10 µM in data set [11] was 17%; in data set [12], 12%; in data set [13] it was 18%; in data set [14] it was 23%; in data set [15], 19%; in data set [16], 17%. The inhibition at 10 µM in data set [17] is 13%; in data set [18], 18%; in data set [19], 29%; in data set [20], 14%; in data set [5], 23%; in [6] it was 13%. Also, the figures for the inhibition at 10 µM in data set [21], in data set [22] and in [23] were 19%, 12% and 13%, respectively. Also, the “increase in the number of newly formed blood capillaries” value in [4] (setting [26]) came out at 33%. In data set [24] (single dose 10 μM, cell lines as listed in the sentence), the “GI (range over the susceptible cell lines listed in the sentence)” value is recorded as 35–57%.
As for `COc1ccc(C2=Nn3c(NN=C4C(=O)Nc5ccc(Cl)cc54)nnc3SC2)cc1` [6l, 5-Chloro-3-(2-(6-(4-methoxyphenyl)-7H-[1,2,4]triazolo[3,4-b][1,3,4]thiadiazin-3-yl)hydrazineylidene)indolin-2-one], the inhibition at 10 µM came to 23% in data set [14], 23% in data set [3] and 15% in data set [5]. Further, the “sensitive cell lines no.” value in [24] (number of cell lines of the panel with GI % shown (higher than 10%), 10 μM) amounted to 6.
For the compound `C[C@@H]1C[C@H]2[C@@H]3CCC4=CC(=O)C=C[C@]4(C)[C@@]3(F)[C@@H](O)C[C@]2(C)[C@@]1(O)C(=O)CO` [DEXA, dexamethasone, reference compound], the “reduction in the number of newly formed blood capillaries” value in data set [4] (DEXA 0.02 μg, positive control, versus 40% DMSO, P < 0.001) came out at 54%.
Regarding `CCN(CC)CCNC(=O)c1c(C)[nH]c(/C=C2\C(=O)Nc3ccc(F)cc32)c1C` [sunitinib], in data set [25], the Ki was 9 nM.
In the case of `CCCN1C(=O)C(=NNc2nnc3n2N=C(c2ccc(OC)cc2)CS3)c2cc(Cl)ccc21` [6w, 5-Chloro-3-(2-(6-(4-methoxyphenyl)-7H-[1,2,4]triazolo[3,4-b][1,3,4]thiadiazin-3-yl)hydrazineylidene)-1-propylindolin-2-one], the “toxicity / mortality” value in data set [9] is “toxic”.
Regarding `COc1ccc(C2=Nn3c(N/N=C4\C(=O)Nc5ccc(F)cc54)nnc3SC2)cc1` [6j, 5-Fluoro-3-(2-(6-(4-methoxyphenyl)-7H-[1,2,4]triazolo[3,4-b][1,3,4]thiadiazin-3-yl) hydrazineylidene)indolin-2-one], the “toxicity / mortality” value in [9] was “toxic”.
On the same count and under the same terms, as for `COc1ccc(C2=Nn3c(NN=C4C(=O)N(C)c5ccc(Cl)cc54)nnc3SC2)cc1` [6u, 5-Chloro-3-(2-(6-(4-methoxyphenyl)-7H-[1,2,4]triazolo[3,4-b][1,3,4]thiadiazin-3-yl)hydrazineylidene)-1-methylindolin-2-one], the entry is “toxic”.
